Laboratory results: ChEMBL document CHEMBL4130443, “Targeting breast cancer stem cells by novel HDAC3-selective inhibitors” (Eur J Med Chem, 2017)
Activity calls are given as the source filed them. No cut-off for these calls is given here.

Columns and labels:
Histone deacetylase 2 [1] = target: T1, Histone deacetylase 2 (Homo sapiens, UniProt Q92769); test: Inhibition of human HDAC2 using p53 (379 to 382 residues) derived fluorogenic peptide RHKKAc
Homo sapiens = species: Homo sapiens; test: Selectivity index, ratio of IC50 for human HDAC1 to IC50 for human HDAC3
[2] = target: Histone deacetylase 3/Nuclear receptor corepressor 2 (HDAC3/NCoR2) (Homo sapiens, UniProt O15379); test: Inhibition of human HDAC3/NCOR2 using p53 (379 to 382 residues) derived fluorogenic peptide RHKKAc; assay type: protein-complex assay
Sequence of Histone deacetylase 3/Nuclear receptor corepressor 2 (HDAC3/NCoR2) (O15379 whole entry, the tested form may be a part): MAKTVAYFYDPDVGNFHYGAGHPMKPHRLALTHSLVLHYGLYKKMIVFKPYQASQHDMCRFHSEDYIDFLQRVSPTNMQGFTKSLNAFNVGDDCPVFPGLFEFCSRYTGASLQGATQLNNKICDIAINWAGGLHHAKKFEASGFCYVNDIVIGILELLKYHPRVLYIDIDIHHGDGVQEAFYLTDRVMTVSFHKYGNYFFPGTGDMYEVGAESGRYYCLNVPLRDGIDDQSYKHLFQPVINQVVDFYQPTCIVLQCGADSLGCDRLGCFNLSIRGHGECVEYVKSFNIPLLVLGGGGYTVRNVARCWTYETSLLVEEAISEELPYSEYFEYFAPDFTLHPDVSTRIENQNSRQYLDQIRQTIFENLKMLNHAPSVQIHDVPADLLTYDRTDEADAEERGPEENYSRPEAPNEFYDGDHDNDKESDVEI
Sequence of Histone deacetylase 3/Nuclear receptor corepressor 2 (HDAC3/NCoR2) (Q9Y618 whole entry, further chain, the tested form may be a part): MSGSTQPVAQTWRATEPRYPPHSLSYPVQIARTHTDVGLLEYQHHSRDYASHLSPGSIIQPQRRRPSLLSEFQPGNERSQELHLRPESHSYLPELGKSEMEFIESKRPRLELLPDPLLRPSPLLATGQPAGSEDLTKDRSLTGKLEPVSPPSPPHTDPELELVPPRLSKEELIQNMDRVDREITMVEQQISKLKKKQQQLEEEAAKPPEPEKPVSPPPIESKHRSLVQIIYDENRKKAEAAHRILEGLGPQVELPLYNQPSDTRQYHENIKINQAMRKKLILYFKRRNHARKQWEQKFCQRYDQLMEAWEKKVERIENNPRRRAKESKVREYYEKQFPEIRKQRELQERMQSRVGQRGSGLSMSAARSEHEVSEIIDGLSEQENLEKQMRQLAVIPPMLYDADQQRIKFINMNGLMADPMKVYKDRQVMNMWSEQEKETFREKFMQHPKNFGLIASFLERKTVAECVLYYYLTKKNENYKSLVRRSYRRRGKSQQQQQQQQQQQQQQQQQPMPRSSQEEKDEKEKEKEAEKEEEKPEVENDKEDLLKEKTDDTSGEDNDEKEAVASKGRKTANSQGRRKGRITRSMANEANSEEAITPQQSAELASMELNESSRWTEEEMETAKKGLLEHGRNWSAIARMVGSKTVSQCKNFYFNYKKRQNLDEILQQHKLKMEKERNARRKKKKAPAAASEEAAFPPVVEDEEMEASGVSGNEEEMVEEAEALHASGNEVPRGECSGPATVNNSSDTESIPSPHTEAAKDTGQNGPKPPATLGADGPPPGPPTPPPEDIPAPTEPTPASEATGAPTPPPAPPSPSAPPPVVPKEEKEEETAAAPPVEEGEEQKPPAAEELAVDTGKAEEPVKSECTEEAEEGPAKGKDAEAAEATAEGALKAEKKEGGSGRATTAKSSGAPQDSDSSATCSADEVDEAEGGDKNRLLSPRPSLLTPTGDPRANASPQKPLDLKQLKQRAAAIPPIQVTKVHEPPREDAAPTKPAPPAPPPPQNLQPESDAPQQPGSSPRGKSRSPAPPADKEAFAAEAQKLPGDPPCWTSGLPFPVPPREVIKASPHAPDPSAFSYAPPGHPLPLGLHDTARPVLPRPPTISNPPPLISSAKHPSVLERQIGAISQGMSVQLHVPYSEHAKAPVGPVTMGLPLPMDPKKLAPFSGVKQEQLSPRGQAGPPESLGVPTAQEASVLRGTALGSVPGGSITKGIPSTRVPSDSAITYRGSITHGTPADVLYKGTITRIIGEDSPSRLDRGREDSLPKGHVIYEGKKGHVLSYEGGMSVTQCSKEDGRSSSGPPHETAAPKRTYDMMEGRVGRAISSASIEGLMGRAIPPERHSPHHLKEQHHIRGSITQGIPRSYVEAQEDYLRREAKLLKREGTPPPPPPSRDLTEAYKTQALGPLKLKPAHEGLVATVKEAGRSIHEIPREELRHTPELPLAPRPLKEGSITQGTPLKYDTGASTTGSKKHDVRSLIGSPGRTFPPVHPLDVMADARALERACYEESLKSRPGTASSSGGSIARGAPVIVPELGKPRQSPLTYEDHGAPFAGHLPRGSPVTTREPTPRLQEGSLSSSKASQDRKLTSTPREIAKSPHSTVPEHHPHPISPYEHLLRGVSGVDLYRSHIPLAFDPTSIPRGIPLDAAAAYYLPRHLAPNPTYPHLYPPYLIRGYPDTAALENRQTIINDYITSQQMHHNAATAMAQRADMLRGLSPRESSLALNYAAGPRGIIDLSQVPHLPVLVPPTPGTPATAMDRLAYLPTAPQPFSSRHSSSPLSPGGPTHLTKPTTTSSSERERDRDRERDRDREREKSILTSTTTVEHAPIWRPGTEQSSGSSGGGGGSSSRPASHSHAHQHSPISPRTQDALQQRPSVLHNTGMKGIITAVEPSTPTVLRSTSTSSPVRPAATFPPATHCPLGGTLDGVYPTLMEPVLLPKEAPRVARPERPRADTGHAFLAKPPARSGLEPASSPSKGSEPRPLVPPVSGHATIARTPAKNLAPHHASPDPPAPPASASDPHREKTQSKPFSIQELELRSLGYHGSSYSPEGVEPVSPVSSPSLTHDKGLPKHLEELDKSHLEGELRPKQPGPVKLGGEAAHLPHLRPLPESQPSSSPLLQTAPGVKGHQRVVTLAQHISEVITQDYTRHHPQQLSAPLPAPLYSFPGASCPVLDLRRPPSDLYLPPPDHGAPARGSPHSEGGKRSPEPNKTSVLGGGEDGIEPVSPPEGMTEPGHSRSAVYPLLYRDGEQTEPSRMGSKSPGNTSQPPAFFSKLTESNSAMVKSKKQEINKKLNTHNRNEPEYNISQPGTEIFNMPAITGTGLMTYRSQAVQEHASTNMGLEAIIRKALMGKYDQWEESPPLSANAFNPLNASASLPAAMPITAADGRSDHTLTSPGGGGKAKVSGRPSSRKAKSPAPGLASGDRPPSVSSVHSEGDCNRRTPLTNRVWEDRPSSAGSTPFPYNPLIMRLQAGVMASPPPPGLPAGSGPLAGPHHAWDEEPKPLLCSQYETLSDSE

Histone deacetylase 1 [3] = target: T2, Histone deacetylase 1 (Homo sapiens, UniProt Q13547); test: Inhibition of human HDAC1 using p53 (379 to 382 residues) derived fluorogenic peptide RHKKAc
T2 sequence (Q13547 whole entry, the tested form may be a part): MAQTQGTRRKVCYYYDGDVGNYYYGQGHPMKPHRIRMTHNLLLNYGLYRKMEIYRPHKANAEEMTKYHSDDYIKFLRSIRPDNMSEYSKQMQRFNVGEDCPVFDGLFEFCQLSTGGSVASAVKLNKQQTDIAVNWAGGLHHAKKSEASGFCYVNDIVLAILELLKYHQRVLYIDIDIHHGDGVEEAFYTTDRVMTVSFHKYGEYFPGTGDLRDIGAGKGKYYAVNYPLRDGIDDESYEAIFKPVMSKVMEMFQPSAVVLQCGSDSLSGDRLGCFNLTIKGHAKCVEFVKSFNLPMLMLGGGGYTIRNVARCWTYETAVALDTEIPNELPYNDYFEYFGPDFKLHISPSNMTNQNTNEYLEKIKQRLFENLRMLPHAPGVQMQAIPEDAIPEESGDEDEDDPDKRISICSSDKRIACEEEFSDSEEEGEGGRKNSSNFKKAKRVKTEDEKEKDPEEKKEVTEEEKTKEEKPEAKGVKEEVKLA

[4] = target: T3, Protein deacetylase HDAC6 (Homo sapiens) (UniProt Q9UBN7); test: Inhibition of HDAC6 in human MDA-MB-231 cells assessed as increase in histone H3K9 acetylation at 0.1 to 2.5uM incubated for 48 hrs by Western blot method; assay type: cell-based; conditions: in the assay text read “tubulin acetylation” for “histone H3K9 acetylation”
T3 sequence (whole entry): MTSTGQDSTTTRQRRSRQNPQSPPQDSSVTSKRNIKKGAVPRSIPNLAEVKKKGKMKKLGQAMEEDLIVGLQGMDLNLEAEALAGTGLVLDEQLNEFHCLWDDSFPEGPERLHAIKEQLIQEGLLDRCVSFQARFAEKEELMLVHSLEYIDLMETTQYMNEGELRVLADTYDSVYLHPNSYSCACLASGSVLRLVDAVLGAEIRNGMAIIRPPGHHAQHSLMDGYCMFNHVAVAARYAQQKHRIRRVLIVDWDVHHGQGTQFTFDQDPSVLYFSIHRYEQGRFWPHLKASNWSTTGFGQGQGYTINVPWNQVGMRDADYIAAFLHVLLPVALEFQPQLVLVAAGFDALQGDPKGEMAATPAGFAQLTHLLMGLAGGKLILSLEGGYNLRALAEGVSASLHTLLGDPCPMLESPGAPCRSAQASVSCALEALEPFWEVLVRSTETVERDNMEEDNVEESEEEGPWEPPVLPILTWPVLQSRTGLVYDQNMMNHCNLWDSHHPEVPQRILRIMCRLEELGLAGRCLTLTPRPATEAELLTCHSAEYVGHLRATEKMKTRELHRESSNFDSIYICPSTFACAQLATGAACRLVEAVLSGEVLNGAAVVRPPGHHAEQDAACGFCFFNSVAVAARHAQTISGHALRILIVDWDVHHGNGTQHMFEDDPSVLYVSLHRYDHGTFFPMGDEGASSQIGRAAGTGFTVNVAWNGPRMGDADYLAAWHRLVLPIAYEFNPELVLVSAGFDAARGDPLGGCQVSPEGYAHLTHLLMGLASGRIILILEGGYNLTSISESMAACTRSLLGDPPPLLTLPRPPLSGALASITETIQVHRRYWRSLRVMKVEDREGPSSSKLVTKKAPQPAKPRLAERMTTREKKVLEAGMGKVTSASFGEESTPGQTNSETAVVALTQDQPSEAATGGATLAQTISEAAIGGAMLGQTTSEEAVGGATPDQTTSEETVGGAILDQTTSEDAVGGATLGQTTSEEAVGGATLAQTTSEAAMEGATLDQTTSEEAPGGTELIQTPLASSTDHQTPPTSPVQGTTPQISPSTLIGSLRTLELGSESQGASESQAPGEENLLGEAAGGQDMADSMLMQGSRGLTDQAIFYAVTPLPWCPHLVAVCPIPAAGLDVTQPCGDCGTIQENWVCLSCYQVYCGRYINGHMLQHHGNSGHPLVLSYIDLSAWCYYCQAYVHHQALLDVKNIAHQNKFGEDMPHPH
Procedure, shortened: (§1)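 Cells treated 48 h at the indicated concentrations, with a reference HDAC inhibitor at 0.25 µM as positive control on each blot. Lysed in 1% SDS, 10 mM EDTA, 50 mM Tris-HCl pH 8.1 with protease/phosphatase inhibitors, then sonicated. Equal protein by SDS-PAGE on nitrocellulose. Primary antibodies 1:1000 overnight at 4°C, HRP secondary, ECL. Blots for pan-H3 and H3K9 acetylation, tubulin acetylation and Notch1.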

[5] = target: T4, Histone deacetylase 8 (Homo sapiens) (UniProt Q9BY41); test: Inhibition of HDAC8 in human MDA-MB-231 cells assessed as reduction in Notch1 expression at 0.1 to 2.5uM incubated for 48 hrs by Western blot method; assay type: cell-based; procedure, shortened: as §1
T4 sequence (whole entry): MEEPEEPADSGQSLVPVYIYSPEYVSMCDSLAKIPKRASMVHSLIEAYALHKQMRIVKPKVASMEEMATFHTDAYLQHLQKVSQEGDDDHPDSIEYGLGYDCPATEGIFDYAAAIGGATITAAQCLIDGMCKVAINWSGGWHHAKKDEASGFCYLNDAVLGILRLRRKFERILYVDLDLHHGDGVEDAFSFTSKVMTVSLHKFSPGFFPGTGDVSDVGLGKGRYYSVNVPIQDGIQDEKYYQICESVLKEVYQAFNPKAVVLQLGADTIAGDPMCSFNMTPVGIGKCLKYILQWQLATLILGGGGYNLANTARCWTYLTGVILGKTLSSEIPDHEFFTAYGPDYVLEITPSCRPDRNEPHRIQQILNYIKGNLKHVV

[6] = target: Histone deacetylase 3/Nuclear receptor corepressor 2 (HDAC3/NCoR2) (Homo sapiens) (UniProt O15379+Q9Y618); test: Inhibition of human HDAC3/NCOR2 at 1 uM using p53 (379 to 382 residues) derived fluorogenic peptide RHKKAc; assay type: protein-complex assay
Procedure, shortened: (§2)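 Isoform profiling run by a commercial vendor with compounds at 1 µM. Values are percent inhibition, each the average of two determinations.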

Histone deacetylase 2 [7] = target: T1, Histone deacetylase 2; test: Inhibition of human HDAC2 at 1 uM using p53 (379 to 382 residues) derived fluorogenic peptide RHKKAc; procedure, shortened: as §2
Histone deacetylase 1 [8] = target: T2, Histone deacetylase 1; test: Inhibition of human HDAC1 at 1 uM using p53 (379 to 382 residues) derived fluorogenic peptide RHKKAc; procedure, shortened: as §2
[9] = target: T3, Protein deacetylase HDAC6 (Homo sapiens); test: Inhibition of human HDAC6 at 1 uM using p53 (379 to 382 residues) derived fluorogenic peptide RHKKAc; procedure, shortened: as §2
[10] = target: Histone deacetylase 4 (Homo sapiens) (UniProt P56524); test: Inhibition of human HDAC4 at 1 uM using Boc-Lys(trifluoroacetyl)-AMC substrate; procedure, shortened: as §2
Sequence of Histone deacetylase 4 (Homo sapiens) (P56524 whole entry): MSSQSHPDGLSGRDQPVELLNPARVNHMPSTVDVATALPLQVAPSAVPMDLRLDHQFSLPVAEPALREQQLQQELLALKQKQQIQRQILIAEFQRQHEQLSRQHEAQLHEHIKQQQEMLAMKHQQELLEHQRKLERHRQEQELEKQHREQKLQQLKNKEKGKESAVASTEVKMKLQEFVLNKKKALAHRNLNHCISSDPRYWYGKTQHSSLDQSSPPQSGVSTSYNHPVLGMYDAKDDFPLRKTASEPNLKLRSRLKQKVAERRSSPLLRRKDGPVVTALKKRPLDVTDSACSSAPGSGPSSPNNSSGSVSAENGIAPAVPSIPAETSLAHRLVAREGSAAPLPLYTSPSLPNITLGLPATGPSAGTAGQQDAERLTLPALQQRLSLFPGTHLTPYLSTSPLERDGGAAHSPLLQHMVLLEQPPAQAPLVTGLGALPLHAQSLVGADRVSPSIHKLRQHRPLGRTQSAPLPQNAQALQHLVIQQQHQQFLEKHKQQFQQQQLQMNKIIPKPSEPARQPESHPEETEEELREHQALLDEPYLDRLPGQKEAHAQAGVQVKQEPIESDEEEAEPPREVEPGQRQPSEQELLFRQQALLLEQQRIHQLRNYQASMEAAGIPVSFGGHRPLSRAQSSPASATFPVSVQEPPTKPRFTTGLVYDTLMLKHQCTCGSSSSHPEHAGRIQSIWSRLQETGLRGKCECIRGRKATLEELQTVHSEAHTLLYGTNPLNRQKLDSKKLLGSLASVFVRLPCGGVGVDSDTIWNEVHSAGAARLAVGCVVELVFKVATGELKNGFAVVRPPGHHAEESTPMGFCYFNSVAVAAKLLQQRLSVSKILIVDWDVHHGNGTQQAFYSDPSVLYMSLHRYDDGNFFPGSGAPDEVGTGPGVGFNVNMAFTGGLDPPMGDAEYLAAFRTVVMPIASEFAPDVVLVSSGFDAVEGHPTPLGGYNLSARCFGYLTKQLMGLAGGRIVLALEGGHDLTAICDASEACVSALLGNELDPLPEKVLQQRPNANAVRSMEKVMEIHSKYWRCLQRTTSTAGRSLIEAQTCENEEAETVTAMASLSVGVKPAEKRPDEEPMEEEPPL

[11] = target: Histone deacetylase 5 (Homo sapiens) (UniProt Q9UQL6); test: Inhibition of human HDAC5 at 1 uM using Boc-Lys(trifluoroacetyl)-AMC substrate; procedure, shortened: as §2
[12] = target: T4, Histone deacetylase 8 (Homo sapiens); test: Inhibition of human HDAC8 at 1 uM using p53 (379 to 382 residues) derived fluorogenic peptide RHKAcKAc; procedure, shortened: as §2

T1 sequence (Q92769 whole entry, the tested form may be a part): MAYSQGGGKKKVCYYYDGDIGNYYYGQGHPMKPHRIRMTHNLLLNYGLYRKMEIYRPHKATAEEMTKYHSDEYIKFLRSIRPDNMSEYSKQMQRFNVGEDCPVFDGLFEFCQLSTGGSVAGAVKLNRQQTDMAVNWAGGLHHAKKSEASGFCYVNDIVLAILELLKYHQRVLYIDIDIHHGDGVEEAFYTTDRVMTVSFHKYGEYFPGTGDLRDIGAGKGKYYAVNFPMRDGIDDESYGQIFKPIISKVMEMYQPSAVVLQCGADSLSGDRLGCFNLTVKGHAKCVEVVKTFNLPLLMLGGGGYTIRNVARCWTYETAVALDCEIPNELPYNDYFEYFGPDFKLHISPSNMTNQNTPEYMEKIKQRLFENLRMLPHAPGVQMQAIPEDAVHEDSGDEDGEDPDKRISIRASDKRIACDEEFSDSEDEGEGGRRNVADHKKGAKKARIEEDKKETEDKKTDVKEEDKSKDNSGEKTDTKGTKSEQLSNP

| SMILES | IC50 (Histone deacetylase 2 [1]) | Ratio IC50 (Homo sapiens) | IC50 [2] | IC50 (Histone deacetylase 1 [3]) | inhibition [4] | inhibition [5] | inhibition [6] | inhibition (Histone deacetylase 2 [7]) | inhibition (Histone deacetylase 1 [8]) | inhibition [9] | inhibition [10] | inhibition [11] | inhibition [12] |
| --- | --- | --- | --- | --- | --- | --- | --- | --- | --- | --- | --- | --- | --- |
| CC(C)[C@@H](C(=O)Nc1ccc(C(=O)Nc2ccc(F)cc2N)nc1)c1ccccc1 | 1.1 µM | 6.5 | 0.08 µM | 0.52 µM | inactive | inactive |  |  |  |  |  |  |  |
| Nc1cc(F)ccc1NC(=O)c1ccc(NC(=O)CCc2ccccc2)cn1 | 7.8 µM |  | > 10 µM | 1.3 µM |  |  | inactive | inactive | inactive |  |  |  |  |
| CC[C@@H](C(=O)Nc1ccc(C(=O)Nc2ccc(F)cc2N)cc1)c1ccccc1 | 1.2 µM | 10.9 | 0.11 µM | 1.2 µM |  |  |  |  |  |  |  |  |  |
| CC(C)[C@@H](C(=O)Nc1ccc(C(=O)Nc2ccc(C(F)(F)F)cc2N)cc1)c1ccccc1 |  |  |  |  |  |  | 0% | 4% | 6% | 0% | 3% | 0% | 0% |
| C[C@H](C(=O)Nc1ccc(C(=O)Nc2ccc(F)cc2N)cc1)c1ccccc1 | 3.4 µM | 13 | 0.23 µM | 3.2 µM |  |  |  |  |  |  |  |  |  |
| Nc1cc(F)ccc1NC(=O)c1ccc(NC(=O)Cc2ccc(C(F)(F)F)cc2)cn1 | > 10 µM |  | > 10 µM | > 10 µM |  |  |  |  |  |  |  |  |  |
| CC[C@H](C(=O)Nc1ccc(C(=O)Nc2ccc(F)cc2N)cc1)c1ccccc1 | 4.8 µM | 14.7 | 0.17 µM | 2.5 µM |  |  |  |  |  |  |  |  |  |
| Nc1cc(F)ccc1NC(=O)c1ccc(NC(=O)[C@@H]2C[C@@H]2c2ccccc2)cc1 (relative stereo) | 2.1 µM |  | 0.2 µM | 1.3 µM |  |  |  |  |  |  |  |  |  |
| CC[C@H](C(=O)Nc1ccc(C(=O)Nc2ccc(F)cc2N)nc1)c1ccccc1 | 4.2 µM |  | 0.53 µM | 0.61 µM |  |  |  |  |  |  |  |  |  |
| CC(C)[C@H](C(=O)Nc1ccc(C(=O)Nc2ccc(F)cc2N)nc1)c1ccccc1 | 2.5 µM |  | 0.3 µM | 1.5 µM | inactive | inactive |  |  |  |  |  |  |  |
| C[C@@H](C(=O)Nc1ccc(C(=O)Nc2ccc(F)cc2N)nc1)c1ccccc1 | 3 µM |  | 0.58 µM | 0.76 µM | inactive | inactive |  |  |  |  |  |  |  |
| CC[C@@H](C(=O)Nc1ccc(C(=O)Nc2ccc(F)cc2N)nc1)c1ccccc1 | 0.63 µM |  | 0.06 µM | 0.3 µM | inactive | inactive |  |  |  |  |  |  |  |
| Nc1cc(F)ccc1NC(=O)c1ccc(NC(=O)C2CC2c2ccccc2)cn1 (configuration not stated) | 4.9 µM |  | 1 µM | 1.2 µM |  |  |  |  |  |  |  |  |  |
| Nc1cc(F)ccc1NC(=O)c1ccc(NC(=O)CCc2ccccc2)cc1 | 1.1 µM |  | 0.8 µM | 1.2 µM |  |  |  |  |  |  |  |  |  |
| Nc1cc(F)ccc1NC(=O)c1ccc(NC(=O)Cc2ccc(F)cc2)cc1 | 2.7 µM |  | 0.2 µM | 5.5 µM |  |  |  |  |  |  |  |  |  |
| CC(C)(C(=O)Nc1ccc(C(=O)Nc2ccccc2N)cc1)c1ccccc1 |  |  |  |  |  |  | 36% | 34% | 49% | 4% | 6% | 0% | 0% |
| CC(C)[C@@H](C(=O)Nc1ccc(C(=O)Nc2ccc(F)cc2N)cc1)c1ccccc1 | 1.8 µM | 1.2 | 1 µM | 1.2 µM |  |  | 78% | 26% | 42% | 0% | 0% | 0% | 6% |
| Nc1ccccc1NC(=O)c1ccc(NC(=O)Cc2ccc(C(F)(F)F)cc2)cc1 |  |  |  |  |  |  | 33% | 38% | 78% | 0% | 0% | 0% | 0% |
| C[C@H](C(=O)Nc1ccc(C(=O)Nc2ccc(F)cc2N)nc1)c1ccccc1 | 2 µM |  | 0.13 µM | 1.4 µM | inactive | inactive |  |  |  |  |  |  |  |
| Nc1cc(F)ccc1NC(=O)c1ccc(NC(=O)Cc2ccc(C(F)(F)F)cc2)cc1 | 1.3 µM |  | 0.2 µM | 1.5 µM |  |  | 36% | 32% | 41% | 0% | 0% | 0% | 5% |
| C[C@@H](C(=O)Nc1ccc(C(=O)Nc2ccc(F)cc2N)cc1)c1ccccc1 | 2.8 µM | 8.6 | 0.21 µM | 1.8 µM |  |  |  |  |  |  |  |  |  |
| Nc1cc(F)ccc1NC(=O)c1ccc(NC(=O)Cc2ccccc2)cn1 | 2 µM |  | 0.52 µM | 1.1 µM |  |  |  |  |  |  |  |  |  |
| CC(C)[C@@H](C(=O)Nc1ccc(C(=O)Nc2ccc(F)cc2N)cn1)c1ccccc1 | 8.4 µM |  | 1.7 µM | > 10 µM |  |  |  |  |  |  |  |  |  |
| Nc1cc(F)ccc1NC(=O)c1ccc(NC(=O)Cc2ccc(F)cc2)cn1 | 3 µM |  | 0.39 µM | 0.37 µM |  |  |  |  |  |  |  |  |  |
| Nc1cc(F)ccc1NC(=O)c1ccc(NC(=O)C2CC2c2ccccc2)cc1 (configuration not stated) | > 10 µM |  | 0.2 µM | > 10 µM |  |  | 82% | 9% | 0% | 0% | 0% | 3% | 14% |
